From ChEMBL document CHEMBL1132324, “Structure-activity relationships in 1,4-benzodioxan-related compounds. 6. Role of the dioxane unit on selectivity for alpha(1)-adrenoreceptor subtypes” (J Med Chem, 1999)

Assays:
[1] = molecular target: T1, Alpha-1B adrenergic receptor (Homo sapiens) (UniProt P35368); assay: The binding affinity was evaluated on cloned human alpha-1B adrenergic receptor expressed in chinese hamster ovary(CHO) cells by using [3H]prazosin as radioligand.; assay type: cell-based
T1 sequence (whole entry): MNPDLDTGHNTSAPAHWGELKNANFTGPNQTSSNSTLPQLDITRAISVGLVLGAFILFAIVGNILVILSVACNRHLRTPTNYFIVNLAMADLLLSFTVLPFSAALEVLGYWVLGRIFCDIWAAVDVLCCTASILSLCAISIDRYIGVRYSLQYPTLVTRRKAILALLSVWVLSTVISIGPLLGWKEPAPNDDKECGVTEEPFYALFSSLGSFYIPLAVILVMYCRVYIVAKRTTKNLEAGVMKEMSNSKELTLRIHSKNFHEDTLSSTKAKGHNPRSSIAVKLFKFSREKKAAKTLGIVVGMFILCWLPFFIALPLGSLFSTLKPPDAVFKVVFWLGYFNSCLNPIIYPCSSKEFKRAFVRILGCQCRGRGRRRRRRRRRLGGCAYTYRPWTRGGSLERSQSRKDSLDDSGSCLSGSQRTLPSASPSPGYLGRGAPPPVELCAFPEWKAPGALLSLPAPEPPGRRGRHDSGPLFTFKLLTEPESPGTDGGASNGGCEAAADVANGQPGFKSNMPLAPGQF
Procedure, shortened: (§1)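 Membranes (30 μg protein) from CHO cells stably expressing each human α1 subtype, in 50 mM Tris-HCl pH 7.4. Incubated with 0.1–0.4 nM [3H]prazosin for 30 min at 25 °C, competitor 1 pM–10 μM. Nonspecific binding with 10 μM phentolamine. Ki by Cheng-Prusoff. 2–3 experiments in triplicate.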

[2] = molecular target: T2, Alpha-1A adrenergic receptor (Homo sapiens) (UniProt P35348); assay: The binding affinity was evaluated on cloned human alpha-1A adrenergic receptor expressed in chinese hamster ovary(CHO) cells by using [3H]prazosin as radioligand.; assay type: cell-based; procedure, shortened: as §1
T2 sequence (whole entry): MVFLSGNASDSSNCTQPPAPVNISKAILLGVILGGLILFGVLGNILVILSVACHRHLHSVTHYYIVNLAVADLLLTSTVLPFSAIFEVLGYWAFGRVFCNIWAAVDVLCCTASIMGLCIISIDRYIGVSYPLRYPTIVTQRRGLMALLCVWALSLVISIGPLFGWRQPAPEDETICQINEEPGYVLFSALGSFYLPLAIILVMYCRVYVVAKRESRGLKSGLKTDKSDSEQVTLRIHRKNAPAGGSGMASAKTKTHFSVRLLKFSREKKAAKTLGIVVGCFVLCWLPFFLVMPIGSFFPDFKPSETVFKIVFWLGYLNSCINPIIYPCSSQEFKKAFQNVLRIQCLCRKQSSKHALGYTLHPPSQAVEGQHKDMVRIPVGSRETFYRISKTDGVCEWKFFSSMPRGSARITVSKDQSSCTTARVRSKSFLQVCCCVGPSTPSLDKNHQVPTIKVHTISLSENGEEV

[3] = molecular target: T3, Alpha-1D adrenergic receptor (Rattus norvegicus) (UniProt P23944); assay: Antagonist affinity was expressed as apparent pKb at alpha-1D adrenergic receptor on isolated rat thoracic aorta (Alpha-1D adrenergic receptor); assay type: functional, tissue-based
T3 sequence (whole entry): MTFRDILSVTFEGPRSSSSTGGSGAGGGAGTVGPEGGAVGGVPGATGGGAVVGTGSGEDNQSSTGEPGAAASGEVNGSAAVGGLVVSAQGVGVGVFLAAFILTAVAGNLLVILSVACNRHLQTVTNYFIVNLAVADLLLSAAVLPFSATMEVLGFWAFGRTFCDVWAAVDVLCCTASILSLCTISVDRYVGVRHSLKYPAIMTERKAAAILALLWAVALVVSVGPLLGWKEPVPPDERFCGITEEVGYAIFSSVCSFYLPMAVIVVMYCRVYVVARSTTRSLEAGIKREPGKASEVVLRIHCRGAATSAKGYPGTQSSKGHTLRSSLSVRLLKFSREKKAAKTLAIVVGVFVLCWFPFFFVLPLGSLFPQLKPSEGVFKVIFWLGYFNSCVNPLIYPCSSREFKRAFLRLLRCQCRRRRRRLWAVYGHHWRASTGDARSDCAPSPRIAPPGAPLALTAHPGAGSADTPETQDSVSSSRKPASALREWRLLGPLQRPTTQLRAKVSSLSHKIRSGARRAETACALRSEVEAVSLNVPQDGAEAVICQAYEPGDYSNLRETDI
Procedure, shortened: (§2)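 Helicoidal strips of rat thoracic aorta at 1 g tension, with 0.1 μM cocaine and 1 μM propranolol. After ≥1 h equilibration, cumulative (–)-noradrenaline curves at 30-min intervals; the third served as control. Antagonist equilibrated 30 min before the fourth curve. Apparent pKb from log(DR−1) − log[B], 2–3 antagonist concentrations, each tested four times.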

[4] = system: Alpha-1B adrenergic receptor (Cavia porcellus); assay: Antagonist affinity was expressed as apparent pKb at alpha-1B adrenergic receptor on isolated Guinea pig spleen (Alpha-1B adrenergic receptor)
[5] = molecular target: T4, Alpha-1D adrenergic receptor (Homo sapiens) (UniProt P25100); assay: The binding affinity was evaluated on cloned human Alpha-1D adrenergic receptor expressed in chinese hamster ovary(CHO) cells by using [3H]-prazosin as radioligand.; assay type: cell-based; procedure, shortened: as §1
T4 sequence (whole entry): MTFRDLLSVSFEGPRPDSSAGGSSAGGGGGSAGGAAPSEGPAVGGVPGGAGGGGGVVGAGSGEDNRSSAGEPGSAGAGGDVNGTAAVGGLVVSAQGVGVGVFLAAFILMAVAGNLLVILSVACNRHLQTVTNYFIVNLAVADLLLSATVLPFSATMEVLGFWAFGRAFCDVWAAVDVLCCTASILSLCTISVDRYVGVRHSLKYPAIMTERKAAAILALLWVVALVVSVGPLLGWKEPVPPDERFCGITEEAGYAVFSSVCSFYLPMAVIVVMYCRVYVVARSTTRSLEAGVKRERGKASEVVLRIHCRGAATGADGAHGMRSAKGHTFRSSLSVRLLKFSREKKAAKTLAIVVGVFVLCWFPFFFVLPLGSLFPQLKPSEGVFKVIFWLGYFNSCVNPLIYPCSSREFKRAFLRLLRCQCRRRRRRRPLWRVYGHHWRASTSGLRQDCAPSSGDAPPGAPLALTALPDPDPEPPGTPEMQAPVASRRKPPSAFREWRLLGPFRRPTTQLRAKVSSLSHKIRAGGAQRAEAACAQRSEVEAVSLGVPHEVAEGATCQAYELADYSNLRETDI

[6] = molecular target: T2, Alpha-1A adrenergic receptor (Homo sapiens); assay: The binding affinity was evaluated on cloned human Alpha-1A adrenergic receptor expressed in chinese hamster ovary(CHO) cells by using [3H]prazosin as radioligand.; assay type: cell-based; procedure, shortened: as §1
[7] = molecular target: T3, Alpha-1D adrenergic receptor (Rattus norvegicus); assay: Antagonist affinity was expressed as apparent pKb at Alpha-1D adrenergic receptor on isolated rat thoracic aorta (Alpha-1D); assay type: functional, tissue-based; procedure, shortened: as §2
[8] = molecular target: Adrenergic receptor alpha-2 (Rattus norvegicus) (UniProt P22086+P19328+P22909); assay: The binding affinity was evaluated on Alpha-2 adrenergic receptor expressed in rat cortex by using [3H]rauwolscine as radioligand.
Procedure, shortened: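 Male Sprague-Dawley rat cerebral cortex membranes, washed in Tris-HCl pH 7.4 and resuspended with 10 μM pargyline and 0.1% ascorbic acid. Incubated 30 min at 25 °C with 0.5–1.5 nM [3H]rauwolscine. Nonspecific binding with 10 μM phentolamine. Filtration on PEI-treated filters. Ki by Cheng-Prusoff. 2–3 experiments in triplicate.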

pKi [1]	pKi [2]	pKb [3]	pKb [4]	pKi [5]	pKi [6]	pKb [7]	pKi [8]	Structure (SMILES)
6.84	9.22	6.98	6.05	–	–	–	–	COc1cccc(OC)c1OCCNCC1C(=O)c2ccccc2OC1c1ccccc1 (stereo unspecified)
–	–	–	–	7.28	8.49	7.46	< 6	COc1cccc(OC)c1OCCNCC1Oc2ccccc2CC1c1ccccc1 (stereo in doubt; 7)
–	–	–	–	10.2	9.33	9.37	–	COc1cccc(OC)c1OCCNCCOc1ccccc1OCc1ccccc1
